Shown are actives, neighbours in structure and some others; about 2% of the full set was active somewhere.
CAL PDZ FP-1 – blocks peptide binding to human CAL PDZ domain. inhibition, % at 20 µM. Q9HD26. 0.02% of 330,000 active. purified CAL PDZ, TMR-peptide fluorescence polarization, 1 h;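 active = highest replicate inhibition of at least 40%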;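 note: plate controls were DMSO neutral control wells for no effect and unlabeled competitor peptide control wells for full effect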
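Material: tagged CAL PDZ protein CerCALP, purified; buffer or medium: sodium phosphate/NaCl buffer pH 7.4 with TCEP, IgG, Thesit; also added: fluorescent TMR peptide probe; schedule: 1 h incubation at room temperature before polarization reading; technique: fluorescence polarization from S- and P-plane intensities, G-factor corrected; control set: unlabelled peptide and DMSO controls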
dFosB act-1 – mouse delta FosB homodimer activation. P13346. purified delta FosB, TAMRA-CDK5 oligo fluorescence polarization; percent of positive-control signal above neutral wells. activation, % at 25 µM. 0.99% of 340,000 active. AID 493131;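 active = mean activation above about 17%, with every replicate also reaching it, limit read from the data, passing the limit was not always enough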
Target sequence (P13346 whole entry, looked up): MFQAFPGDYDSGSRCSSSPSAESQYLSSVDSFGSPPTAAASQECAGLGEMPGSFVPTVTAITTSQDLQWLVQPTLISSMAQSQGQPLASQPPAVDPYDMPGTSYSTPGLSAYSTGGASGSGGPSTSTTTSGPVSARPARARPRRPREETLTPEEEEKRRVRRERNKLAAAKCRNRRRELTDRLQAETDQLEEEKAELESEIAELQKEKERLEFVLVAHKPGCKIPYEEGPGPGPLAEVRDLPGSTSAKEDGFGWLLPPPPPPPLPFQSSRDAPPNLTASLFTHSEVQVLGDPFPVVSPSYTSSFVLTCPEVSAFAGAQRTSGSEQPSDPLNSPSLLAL
C2C12 statin – protects C2C12 myotubes from simvastatin toxicity; AID 602340; 0.78% of 330,000 active; rescue of ATP level, % at 7.49 µM; ATP luminescence, 48 h; scaled: DMSO 0, geranylgeraniol control 100;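 active = mean ATP rescue above about 67%, or every replicate alone reaching that limit, limit read from the data, passing the limit was not always enough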;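 note: myotubes were challenged with 10 µM simvastatin during compound exposure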
S100A4 inh HTS – S100A4-myosin IIA interaction inhibition | P26447 | S100A4/TAMRA-MyoIIA peptide fluorescence polarization | inhibition, % at 10.7 µM | 0.14% of 360,000 active | AID 652163;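 active = mean inhibition of at least 70% across replicates, with every replicate also reaching that level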
Target sequence (P26447 whole entry, looked up): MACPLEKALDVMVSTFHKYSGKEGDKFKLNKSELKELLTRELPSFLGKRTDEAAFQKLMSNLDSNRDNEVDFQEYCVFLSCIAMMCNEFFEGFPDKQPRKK
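incubation = readout 5 min after mixing, signal stable up to 60 min | system = S100A4 monomer protein | buffer or medium = HEPES pH 7.2 with CaCl2, KCl, NaCl, DTT, Triton | benchmarks = neutral control DMSO, positive control TFP | also added = fluorescent myosin IIA peptide, 5 nM | compound dosing = one concentration per compound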
CDK5 p35 inh – CDK5/p35 (human) kinase inhibition; 0.01% of 330,000 active; inhibition, % at 10 µM; Q00535+Q15078; Recombinant CDK5/p35, ADP-Glo luminescence, 60 min;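 active = highest replicate inhibition of at least 50% and at least 75% of replicates reaching 50%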;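 note: plate controls were DMSO neutral control for no effect and GW8510 at 10 µM for full effect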
CAL PDZ FP-2 – inhibitors of human CAL PDZ peptide binding | Q9HD26 | purified CAL PDZ, TMR-peptide fluorescence polarization, 1 h | inhibition, % at 24.9 µM | 0.92% of 300,000 active | AID 602252;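 active = mean inhibition of at least 30% with at least half of replicates also reaching 30%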;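 note: 0% = DMSO neutral control and 100% = excess unlabeled competitor peptide PRC23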
dFosB act-2 – activators of mouse delta FosB homodimer DNA binding. 2,400 tested, under 10 active. purified delta FosB, TAMRA-CDK5 oligo fluorescence polarization; normalised: neutral wells 0, positive control 100. activation, % at 24.9 µM. shares compounds with dFosB act-1. AID 588690;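 active = highest replicate activation at or above 34% and every replicate reaching that threshold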;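 note: higher polarization means more probe DNA bound by delta FosB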
Active calls of the source: *; ? = inconclusive; nt = not tested or not shown.

SMILES	CAL PDZ FP-1	dFosB act-1	C2C12 statin	S100A4 inh HTS	CDK5 p35 inh	CAL PDZ FP-2	dFosB act-2
CCCCn1c(N)c(N(CC(C)C)C(=O)c2cccc(S(=O)(=O)N3CCCCCC3)c2)c(=O)[nH]c1=O	-2	39*	-7	-3	0	nt	-5
O=C(Cn1c(O)c(/C=C2\C=Nc3ccccc32)sc1=O)N1CCOCC1	1	-1	nt	0	-4	nt	nt
Cc1ccc(S(=O)(=O)Nc2ccc3c(c2)CC(=O)N([C@@H](C)CO)C[C@H](C)[C@@H](CN(C)Cc2ccc(C(F)(F)F)cc2)O3)cc1	nt	nt	40	nt	nt	nt	nt
O=C(CSc1nnc(N2CCCC2)n1-c1cccc(Cl)c1)N1CCN(c2ccccn2)CC1	nt	nt	1	8	nt	nt	nt
Cc1ccc(N2CC(C(=O)NC3=NCCS3)CC2=O)cc1C (stereo not given)	0	3	13	nt	0	-13	nt
c1ccc(-c2c(-c3ccccc3)n(Cc3ccco3)c3ncnc(NCCCn4ccnc4)c23)cc1	-1	-6	nt	nt	-2	-3	nt
CNC(=O)C[C@H]1CC[C@@H]2[C@@H](COc3ccc(NC(=O)Cc4cccs4)cc3C(=O)N2C)O1	nt	nt	4	nt	nt	nt	nt
O=C1CC(C(=O)Nc2ccccc2)S/C(=N\N=C\c2ccco2)N1 (stereo not given)	0	28*	nt	nt	0	-5	5
O=C(N/N=C/c1cccc(F)c1)NC1CCCCC1	-1	-6	nt	nt	-2	1	nt
C=CCn1c(=NC(=O)c2cc(Cl)sc2Cl)sc2cc(S(N)(=O)=O)ccc21	-2	25*	nt	nt	0	2	4
CCOC(=O)C(NCCCO)c1ccccc1 (stereo not given)	-2	-6	1	nt	1	-2	nt
COc1cccc(-c2nc(C(N)=O)c3[nH]c(=O)n(-c4cccc(Cl)c4)c3n2)c1OC	1	-23	2	-4	4	nt	nt
O=C(NC1=NCCS1)c1cccs1	-1	27*	?	nt	-3	-27	2
Cc1cc(C)cc(NC(=O)CSc2nc(N)c(NC(=O)c3ccc(Br)o3)c(=O)[nH]2)c1	-2	77*	1	0	-1	-2	?
O=C(Nc1ccc(F)cc1)Nc1ccc(Cl)cn1	-2	42*	27	nt	2	nt	1
O=C(CN1C(=O)CS/C1=C\c1nc(-c2ccc(Cl)cc2)cs1)Nc1cccnc1Cl	4	-2	nt	-6	-1	-3	nt
COCCSc1nc(N)c(NC(=O)c2ccc(OC)cc2)c(=O)[nH]1	-2	-4	nt	-4	-2	-2	nt
CCn1nc(NC(=O)c2ccccn2)c2cc3cc(C)ccc3nc21	-1	21*	-17	nt	0	-5	-4
Cc1ccnc(Nc2nc(-c3ccc(F)cc3)cs2)c1	-1	2	11	-2	0	-1	nt
O=C(COc1ccc(Cl)cc1)Nc1ccc(NC(=O)c2ccco2)cc1	0	25*	1	-17	-1	nt	9
CCCN(CCC)CC(O)CN(c1ccccc1)S(=O)(=O)c1ccc(C)cc1 (stereo not given)	0	4	-9	nt	0	-2	nt
COc1cc(S(=O)(=O)Nc2ccc(C)cc2)ccc1N=Cc1c(C)c(C#N)c(=O)n(C)c1O	0	128*	nt	80*	0	4	-2
CC(C)C[C@@H](CN1CCCC1CN1C(=S)NC[C@@H]1Cc1ccc(O)cc1)N1C[C@H](Cc2ccccc2)N(CC2CCCCC2)C1=S (stereo not given in full)	1	52*	0	-8	0	5	1
CCOC(=O)c1[nH]c(C)c(CCC(=O)O)c1C	0	4	2	nt	1	-3	nt
O=C(Nc1cccc([N+](=O)[O-])c1)Nc1cnccn1	-1	27*	nt	8	-3	nt	-6
SMILES	CAL PDZ FP-1	dFosB act-1	C2C12 statin	S100A4 inh HTS	CDK5 p35 inh	CAL PDZ FP-2	dFosB act-2
Cc1cc2oc(C(=O)Nc3nonc3C)c(C)c2cc1C	-2	20*	-12	-2	1	2	2
Cc1ccc(S(=O)(=O)CCc2nnc(NC(=O)c3ccccn3)s2)cc1	1	-14	nt	nt	-2	-2	nt
Cc1nc2nc(SCC(=O)C(C)(C)C)[nH]c2cc1Br	-1	-3	-20	nt	-1	nt	nt
O=C(CSc1nc(-c2cccs2)cc(C(F)(F)F)n1)NCc1ccccc1	0	22*	-2	nt	-1	nt	5
Cc1ccc(CNC(=O)COC(=O)c2cc(=O)[nH]c3ccccc23)cc1	-1	55*	3	-8	0	-2	-1
O=C(CNC(=O)c1cc(S(=O)(=O)N2CCCCC2)ccc1N1CCOCC1)Nc1ccc(F)c(F)c1	-2	54*	nt	-22	-2	-3	0
Cc1ccccc1Cn1c(=O)n(-c2ccccc2)c(=O)c2ccc(C(=O)NCc3ccco3)cc21	0	45*	-5	-5	0	nt	1
Cc1cc(NC(=O)c2ccc(N3C(=O)CCC3=O)cc2)no1	nt	1	115*	nt	-2	-15	nt
Cc1cccc(C)c1OCC(=O)Nc1ccc(NC(=O)c2ccco2)cc1	-2	-4	-14	-11	0	1	nt
CN(C)c1ccc2c(c1)[C@H]1C[C@@H](CC(=O)NCc3ccc(Oc4ccccc4)cc3)O[C@H](CO)[C@H]1O2	nt	nt	nt	-7	nt	nt	nt
c1ccc2sc(-c3ccncc3)nc2c1	-1	-17	nt	-2	-1	3	nt
Cc1ccccc1/C=N/Nc1ccnc2cc(Cl)ccc12	-2	38*	nt	4	3	-3	1
